Shown are actives, neighbours in structure and some others; about 2.3% of the full set was active somewhere.
Yeast superoxide: reduction of superoxide in aged yeast, primary screen, HTS. S. cerevisiae aged cells, superoxide DHE fluorescence; active compounds read low. superoxide response (% of plate mean), % at 10 µM. 0.18% of 330,000 active. AID 2690, 2010;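 active = superoxide response under a set limit, about three screen SD below normal, cut at about 65% in these data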;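 also: yeast aged for seven days with compound at 30 °C before DHE staining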
TRPC4 block: inhibitors of mouse TRPC4 channel, primary screen, Fluo4 calcium, HEK293 TRPC4beta/mu-opioid cells; DAMGO-evoked Fluo4 calcium flux; active compounds read low; AID 2247, 2010; Short transient receptor potential channel 4 (Mus musculus), Q9QUQ5; 0.39% of 300,000 active; B-score at 10 µM;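 active = B-score over 3 SD under the library average, no early fluorescence shift, positive overall ratio signal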
Target sequence (Q9QUQ5 whole entry, looked up): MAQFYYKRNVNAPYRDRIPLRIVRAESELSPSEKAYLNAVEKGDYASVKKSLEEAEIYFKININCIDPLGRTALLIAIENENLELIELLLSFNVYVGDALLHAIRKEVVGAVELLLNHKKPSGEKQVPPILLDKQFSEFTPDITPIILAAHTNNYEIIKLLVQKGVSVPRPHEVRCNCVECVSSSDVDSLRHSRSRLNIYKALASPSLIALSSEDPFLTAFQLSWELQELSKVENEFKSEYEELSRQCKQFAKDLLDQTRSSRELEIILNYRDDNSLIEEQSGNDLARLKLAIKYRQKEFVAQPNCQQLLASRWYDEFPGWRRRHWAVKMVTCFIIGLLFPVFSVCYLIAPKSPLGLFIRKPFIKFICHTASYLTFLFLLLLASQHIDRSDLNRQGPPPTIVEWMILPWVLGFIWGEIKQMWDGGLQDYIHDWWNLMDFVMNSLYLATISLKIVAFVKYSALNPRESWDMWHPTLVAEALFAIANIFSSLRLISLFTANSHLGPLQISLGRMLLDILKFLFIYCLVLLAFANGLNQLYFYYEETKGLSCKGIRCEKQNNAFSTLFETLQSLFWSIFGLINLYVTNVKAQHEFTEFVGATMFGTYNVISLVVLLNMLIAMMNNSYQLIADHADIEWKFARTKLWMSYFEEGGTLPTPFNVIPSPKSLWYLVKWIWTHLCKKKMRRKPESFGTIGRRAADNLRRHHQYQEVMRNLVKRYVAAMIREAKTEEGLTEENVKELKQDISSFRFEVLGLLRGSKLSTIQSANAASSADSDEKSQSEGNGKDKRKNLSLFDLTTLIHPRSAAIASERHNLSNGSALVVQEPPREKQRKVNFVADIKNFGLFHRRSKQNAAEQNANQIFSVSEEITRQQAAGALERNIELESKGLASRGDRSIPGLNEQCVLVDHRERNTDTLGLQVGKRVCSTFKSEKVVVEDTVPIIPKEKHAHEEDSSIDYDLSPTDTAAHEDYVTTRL
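Assay system: HEK293 cells with stable TRPC4beta plus mu-opioid receptor expression. Dosing: single dose. Measured by: Fluo4 Ca2+ flux fluorescence. Also added: DAMGO in two steps, submaximal then maximal. Read-out: B score from integrated Fluo4 fluorescence ratio.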
TRPC4 potent: positive allosteric modulators of TRPC4, primary screen, cell-based, mouse TRPC4beta, HEK293 mu-opioid, Fluo-4 calcium; AID 2227, 2009; 0.42% of 310,000 active; DAMGO EC20, Fluo-4 Ca2+ flux; active compounds read high; B-score at 10 µM;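 active = B-score of calcium response area above 5 SD of library B-scores, with initial fluorescence ratio within 5 SD of library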
TRPC6 act: mouse TRPC6 channel activators, primary screen, cell-based, HEK293, membrane potential dye; B-score at 10 µM; 0.13% of 310,000 active; AID 2550, 2010; Short transient receptor potential channel 6 (Mus musculus), Q61143; HEK293-TRPC6 membrane potential dye fluorescence; active compounds read high;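 active = B-score of the integrated fluorescence ratio above library mean plus 3 SD, and starting fluorescence ratio within library mean plus 5 SD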;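 also: higher score means more depolarization so channel activation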
TRPC6 inhibitor: mouse TRPC6 channel inhibitors, primary screen, cell-based, HEK293, membrane potential dye | AID 2553, 2010 | 1.1% of 310,000 active | B-score at 10 µM | ACh-evoked depolarization; active compounds read low;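 active = B-score under library mean minus 3 SD, initial fluorescence not abnormally high, positive integrated signal ratio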;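 also: B-score derived from integrated fluorescence ratio over the kinetic read; more negative B-score means stronger inhibition of depolarization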
TRPC4 agonist: activators of mouse TRPC4 channel, primary screen, Fluo4 calcium, HEK293 TRPC4beta/mu-opioid cells; Fluo4 calcium fluorescence; active compounds read high; B-score at 10 µM; 0.49% of 310,000 active; AID 2237, 2010;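 active = B-score above 5 SD of library B-scores, and initial fluorescence ratio not above library mean plus 5 SD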;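 also: positive B-score marks a calcium rise read as TRPC4 activation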
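Assay system – TRPC4beta and mu-opioid receptor HEK293 stable cells · Measured by – Fluo4 fluorescence, kinetic · Schedule – dye loading 45 min room temperature, 110 s kinetic read · Read-out – B-scored integrated calcium fluorescence ratio · Controls – buffer and maximal DAMGO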
TRPC4 sel inh 2: second selectivity test of TRPC6 inhibitors: effect on mouse TRPC4; shares compounds with TRPC6 inhibitor; HEK293 TRPC4/MOR, membrane potential dye fluorescence; channel activated by saturating DAMGO dose; inhibition, % at 10 µM; 42% of 920 active;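 active = compounds whose fluorescence signal differed from control wells by over 3 SD, either direction, in both duplicate plates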
TRPC4 spec: mouse TRPC4 modulation by TRPC6 hits, confirmation, selectivity assay for TRPC6 inhibitor project, cell-based, HEK293 TRPC4/mu-opioid, membrane potential dye; shares compounds with TRPC6 inhibitor; membrane potential fluorescence; activity change, negative = inhibition, % at 10 µM; 61% of 920 active;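 active = rise or fall in signal beyond 3 SD of buffer-only wells in both replicate plates, either sign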;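 also: integrated kinetic ratio of fluorescence range over baseline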
HEK293 MPD ctr 2-1: nonspecific membrane potential effects, parental HEK293, confirmation, counter-screen for TRPC6 inhibitor project, cell-based, second counter screen | shares compounds with TRPC6 inhibitor | parental HEK293 membrane potential dye fluorescence; maximal acetylcholine challenge after compound addition | signal change vs control, % at 10 µM | 31% of 920 active | AID 2779, 2010;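 active = membrane potential signal moving either way by over 3 SD of the maximum-effect control, in both duplicate plates, meaning non-specific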
HEK293 MPD ctr-1: membrane potential modulation in parental HEK293, confirmation, counter-screen for TRPC6 inhibitor project, cell-based; AID 2780, 2010; membrane potential signal change, % at 10 µM; parental HEK293 membrane potential dye fluorescence; 60% of 920 active; shares compounds with TRPC6 inhibitor;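 active = membrane potential signal shifting up or down by more than 3 SD of buffer-only wells, on both duplicate plates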
HEK293 MPD ctr-2: parental HEK293 membrane potential modulation, confirmation, counter-screen for TRPC6 modulator project, cell-based; membrane potential dye fluorescence; shares compounds with TRPC6 inhibitor; 51% of 2,400 active; membrane potential signal change, % at 10 µM;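 active = membrane potential signal moves up or down beyond 5 SD from buffer-only wells, on both duplicate plates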
HEK293 MPD ctr 2-2: second counter-screen for TRPC6 modulators: effect in parental HEK293 cells; shares compounds with TRPC6 inhibitor; membrane potential dye fluorescence; after compound, maximal acetylcholine stimulation; inhibition, % at 10 µM; 14% of 2,400 active;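 active = membrane potential signal drops by more than 5 SD from the mean control signal, in both duplicate plates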
TRPC4 ctr mod: TRPC4 modulation by TRPC6 hit compounds, confirmation, selectivity assay for TRPC6 modulator project, cell-based, HEK293 TRPC4/mu-opioid, membrane potential dye, mouse; shares compounds with TRPC6 inhibitor; membrane potential fluorescence; AID 488927, 2010; percent change from control (negative = decrease, positive = increase), % at 10 µM; 69% of 2,400 active;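 active = membrane potential signal moved up or down beyond 5 SD of buffer control wells, in both duplicate plates, actives on both sides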
TRPC4/MOR inh 2: second check of whether TRPC6 modulators also affect mouse TRPC4 | inhibition, % at 10 µM | 55% of 2,400 active | HEK293 TRPC4/mu-opioid, membrane potential dye fluorescence; stimulated with maximal-effect DAMGO | shares compounds with TRPC6 inhibitor;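 active = drop in membrane potential signal beyond 5 SD of the control wells in both duplicate plates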;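 also: TRPC4 counter screen for TRPC6 hits run under conditions tuned for TRPC6 not TRPC4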
TRPC6 block conf: mouse TRPC6 channel inhibitors, confirmation, HEK293 cells, membrane potential dye, duplicate | inhibition, % at 10 µM | 43% of 3,300 active | ACh-evoked depolarization | shares compounds with TRPC6 inhibitor | AID 488960, 2010;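 active = fluorescence ratio falls more than 5 SD below the full-stimulation control mean, in both duplicate runs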;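 also: integrated fluorescence ratio of peak minus minimum over baseline after agonist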
TRPC6 act conf: mouse TRPC6 channel activators, confirmation, HEK293 cells, membrane potential dye, duplicate. AID 488961, 2010. HEK293-TRPC6 membrane potential dye fluorescence, FDSS. shares compounds with TRPC6 inhibitor. 11% of 2,800 active. activation, % at 10 µM;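 active = ratio signal rise beyond 5 SD above unstimulated control wells' mean, seen in both duplicate runs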
A number is an active result; - = inactive; . = no result shown.

SMILES	Yeast superoxide	TRPC4 block	TRPC4 potent	TRPC6 act	TRPC6 inhibitor	TRPC4 agonist	HEK293 MPD ctr-2	HEK293 MPD ctr 2-2	TRPC4 ctr mod	TRPC4/MOR inh 2	TRPC6 block conf	TRPC6 act conf	others
Cn1c(=O)n(C)c2cc([N+](=O)[O-])c(N3CCN(CCO)CC3)cc21	-	-	-	-	-6.8	-	-370%	70%	-50%	42%	44%	-
COc1ccc(CCn2c(=N)c(C(=O)NCC3CCCO3)cc3c(=O)n4ccccc4nc32)cc1 (centres undefined)	-	-	-	-	-5.8	-	-82.5%	-	-22.0%	60.0%	58.0%	-
Cc1ccc2cc(C=C(C#N)C#N)c(N3CCCCC3)nc2c1	-	-	-	-	-7.1	-	.	.	.	.	-	-	TRPC4 sel inh 2=-;TRPC4 spec=-;HEK293 MPD ctr 2-1=-;HEK293 MPD ctr-1=-
COc1ccc(CCN2Cc3c(cccc3[N+](=O)[O-])C2=O)cc1OC	-	-	-	-	-	-	.	.	.	.	.	.
O=c1c(N=Nc2ccc(O)cc2)c(-c2ccccc2)[nH]n1-c1ccc([N+](=O)[O-])cc1	-	-	-	-	-	-	.	.	.	.	.	.
Cc1ccc2nc(C(=O)N3CCc4c([nH]c5ccccc45)C3c3ccccn3)cn2c1 (centres undefined)	-	-	-	-	-	81	.	.	.	.	.	.

High-throughput results as filed in PubChem BioAssay.
